From ChEMBL document CHEMBL1124607, “Studies on antitumor agents. 8. Antitumor activities of O-alkyl derivatives of 2'-deoxy-5-(trifluoromethyl)uridine and 2'-deoxy-5-fluorouridine” (1989)

species on record: Mus musculus; test: Antitumor activity against transplanted tumor sarcoma 180 expressed as effective dose.; assay type: functional
Outline: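 Male ICR mice, five weeks old, implanted s.c. in the axilla with 5×10^6 sarcoma 180 cells. Starting 24 h after implant, compounds were given orally once daily for 7 consecutive days as a suspension in 0.5% CMC with 0.1% Tween 80. Seven mice per dose. Tumors were excised and weighed on day 10, and inhibition was taken from treated/control tumor weight.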

| Structure (SMILES) | ED50 [mg/kg/day] |
| --- | --- |
| Cc1ccccc1COC[C@H]1O[C@@H](n2cc(C(F)(F)F)c(=O)[nH]c2=O)C[C@@H]1O | > 40 |
| O=c1[nH]c(=O)n([C@H]2C[C@H](OCc3ccc(Cl)cc3)[C@@H](CO)O2)cc1C(F)(F)F | < 10 |
| COc1ccc(COC[C@H]2O[C@@H](n3cc(C(F)(F)F)c(=O)[nH]c3=O)C[C@@H]2O)cc1 | > 40 |
| Cc1cccc(CO[C@H]2C[C@H](n3cc(C(F)(F)F)c(=O)[nH]c3=O)O[C@@H]2CO)c1 | 36 |
| Cc1cccc(COC[C@H]2O[C@@H](n3cc(C(F)(F)F)c(=O)[nH]c3=O)C[C@@H]2O)c1 | 28 |
| Cc1ccccc1CO[C@H]1C[C@H](n2cc(C(F)(F)F)c(=O)[nH]c2=O)O[C@@H]1CO | 40 |
| CCOC[C@H]1O[C@@H](n2cc(C(F)(F)F)c(=O)n(C(=O)c3ccccc3)c2=O)C[C@@H]1O | 23 |
| O=C(c1ccccc1)n1c(=O)c(C(F)(F)F)cn([C@H]2C[C@H](OCc3ccccc3)[C@@H](CO)O2)c1=O | 26 |
| CCO[C@H]1C[C@H](n2cc(C(F)(F)F)c(=O)[nH]c2=O)O[C@@H]1CO | 15 |
| CCO[C@H]1C[C@H](n2cc(C(F)(F)F)c(=O)n(C(=O)c3ccccc3)c2=O)O[C@@H]1CO | 37 |
| O=c1[nH]c(=O)n([C@H]2C[C@H](OCc3ccccc3)[C@@H](COCc3ccccc3)O2)cc1C(F)(F)F | > 40 |
| CCOC[C@H]1O[C@@H](n2cc(C(F)(F)F)c(=O)[nH]c2=O)C[C@@H]1O | 14 |
| O=c1[nH]c(=O)n([C@H]2C[C@H](O)[C@@H](COCc3ccc(Cl)cc3)O2)cc1C(F)(F)F | 14 |
| O=c1[nH]c(=O)n([C@H]2C[C@H](OCc3ccccc3)[C@@H](CO)O2)cc1C(F)(F)F | 13 |
| CCO[C@H]1C[C@H](n2cc(F)c(=O)[nH]c2=O)O[C@@H]1CO | > 40 |
| O=c1[nH]c(=O)n([C@H]2C[C@H](OCc3ccccc3)[C@@H](CO)O2)cc1F | 12 |
| CCOC[C@H]1O[C@@H](n2cc(F)c(=O)[nH]c2=O)C[C@@H]1O | 39 |
| O=c1c(C(F)(F)F)cn([C@H]2C[C@H](O)[C@@H](CO)O2)c(=O)n1Cc1ccccc1 | > 40 |
| O=c1[nH]c(=O)n([C@H]2C[C@H](O)[C@@H](COCc3ccccc3)O2)cc1C(F)(F)F | 15 |
| COc1ccc(CO[C@H]2C[C@H](n3cc(C(F)(F)F)c(=O)[nH]c3=O)O[C@@H]2CO)cc1 | > 40 |
| O=c1[nH]c(=O)n([C@H]2C[C@H](O)[C@@H](COCc3ccccc3)O2)cc1F | 16 |
| O=c1nc(OCc2ccccc2)c(C(F)(F)F)cn1[C@H]1C[C@H](O)[C@@H](CO)O1 | > 40 |
| CCOC[C@H]1O[C@@H](n2cc(C(F)(F)F)c(=O)[nH]c2=O)C[C@@H]1OCC | 25 |
| O=C(c1ccccc1)n1c(=O)c(C(F)(F)F)cn([C@H]2C[C@H](O)[C@@H](COCc3ccccc3)O2)c1=O | 26 |
| O=c1[nH]c(=O)n([C@H]2C[C@H](O)[C@@H](CO)O2)cc1F [FLOXURIDINE] | 84 |
| O=c1[nH]c(=O)n([C@H]2C[C@H](O)[C@@H](CO)O2)cc1C(F)(F)F [TRIFLURIDINE] | 63 |
